Compound activity from PubChem BioAssay.
The entries come from a sample that favours hits as a whole.
L major viab = inhibitors of Leishmania major promastigote growth; 200,000 tested, 9% active; Leishmania major promastigotes, resazurin fluorescence viability; inhibition, % at 10 µM; AID 1063;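 also: promastigotes grown with compound for 44 hours at 28 °C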
ABCG2 inh = human ABCG2 inhibition, ABCB1 as counter-screen | Q9UNQ0 | IgMXP3 cells, JC-1 efflux, flow cytometry | inhibition, % at 6.6 µM | 190,000 tested, 0.1% active | AID 1325;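 active = inhibition above 80%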
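test system = two drug-resistant human cell lines, ABCG2 and ABCB1 | amount = 3 million cells/mL final, two lines in 1:1 ratio | reagent = JC-1 transporter substrate | doses = one concentration, 6.6 µM final | incubation = 10 min at 25 °C | signal = flow cytometric JC-1 green MFI at 530 nm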
ABCB1 block = human ABCB1 inhibition, ABCG2 as counter-screen; P08183; CCRF-Adr cells, JC-1 efflux, flow cytometry; inhibition, % at 6.6 µM; 190,000 tested, 0.067% active; AID 1326; in the data active = inhibition above about 40%;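 also: higher value means more JC-1 retained so stronger ABCB1 efflux block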
Target sequence (P08183 whole entry, looked up): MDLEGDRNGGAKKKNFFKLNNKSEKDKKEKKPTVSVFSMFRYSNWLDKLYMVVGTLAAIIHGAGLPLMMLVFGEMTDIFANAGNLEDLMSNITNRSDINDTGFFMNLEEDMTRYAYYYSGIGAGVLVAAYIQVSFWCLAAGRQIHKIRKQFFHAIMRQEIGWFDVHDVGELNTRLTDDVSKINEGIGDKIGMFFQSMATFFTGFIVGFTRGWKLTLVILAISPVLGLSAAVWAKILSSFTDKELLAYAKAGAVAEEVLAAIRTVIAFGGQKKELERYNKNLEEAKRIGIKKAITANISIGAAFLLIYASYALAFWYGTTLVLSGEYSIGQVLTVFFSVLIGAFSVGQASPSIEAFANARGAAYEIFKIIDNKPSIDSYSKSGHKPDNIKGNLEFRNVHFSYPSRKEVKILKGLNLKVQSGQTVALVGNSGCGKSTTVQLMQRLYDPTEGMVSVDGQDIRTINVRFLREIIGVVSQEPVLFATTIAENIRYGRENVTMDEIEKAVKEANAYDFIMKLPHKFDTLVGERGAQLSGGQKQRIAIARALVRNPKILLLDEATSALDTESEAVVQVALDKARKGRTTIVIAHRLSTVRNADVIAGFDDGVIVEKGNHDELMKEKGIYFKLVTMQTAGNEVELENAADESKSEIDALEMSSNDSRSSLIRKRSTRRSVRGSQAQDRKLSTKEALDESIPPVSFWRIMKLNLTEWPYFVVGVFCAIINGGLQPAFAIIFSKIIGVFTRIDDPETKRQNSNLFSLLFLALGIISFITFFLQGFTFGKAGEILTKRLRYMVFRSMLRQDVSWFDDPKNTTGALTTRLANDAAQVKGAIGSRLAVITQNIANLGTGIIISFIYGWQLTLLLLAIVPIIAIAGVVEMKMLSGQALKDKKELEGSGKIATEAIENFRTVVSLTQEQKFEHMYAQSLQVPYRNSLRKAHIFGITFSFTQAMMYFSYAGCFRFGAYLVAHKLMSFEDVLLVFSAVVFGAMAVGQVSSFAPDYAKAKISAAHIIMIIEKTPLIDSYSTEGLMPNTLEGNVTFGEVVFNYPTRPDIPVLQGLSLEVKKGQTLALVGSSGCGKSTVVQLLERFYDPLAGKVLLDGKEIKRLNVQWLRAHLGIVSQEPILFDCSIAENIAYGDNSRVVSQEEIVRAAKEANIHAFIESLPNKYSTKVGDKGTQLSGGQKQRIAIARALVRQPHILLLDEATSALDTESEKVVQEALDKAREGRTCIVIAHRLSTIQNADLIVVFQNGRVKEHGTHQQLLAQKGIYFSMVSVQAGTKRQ
PKD1 kinase inh = blocks activity of human protein kinase D1. PKD1 kinase fluorescence polarization assay. 200,000 tested, 0.056% active. inhibition, % (test concentration not listed). Q15139
GSH fluor = GSH bead compound fluorescence profile; 190,000 tested, 0.25% active; GSH beads flow cytometry, compound fluorescence 488/530 nm; hits give high values; AID 1776; fluorescence (KMESF) at 10 µM; in the data active = fluorescence above about 89;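 also: glutathione beads carrying GST-tagged Bcl family fusion proteins plus one bare bead set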
Avidin bead fluor = avidin bead compound fluorescence profile; Avidin beads, compound fluorescence 488/530 nm, flow cytometry; hits give high values; fluorescence (KMESF) at 10 µM; 220,000 tested, 0.38% active; AID 1775; in the data active = fluorescence above about 47
Of the large screens only hits and unclear results are named; the others gave an inactive call. Rule as the data show it, unless noted: active = inhibition above about 50%; inactive = the rest.

C[n+]1c2n(c3ccccc31)N=C(c1ccccc1)CS2	L major viab 98
COCCn1c(SCC(=O)N2CC(=O)Nc3ccccc32)nc2ccccc21	L major viab 52
CC(C)CCN(C(=O)Nc1ccccc1)C(C)c1cccs1 (centres undefined)	L major viab 83
Cc1cccc(N/N=C(\C=N\N)C(=O)c2ccc(Br)cc2)c1	none
c1ccc(SCCOCCn2cncn2)cc1	none
O=C1NC(c2cccc([N+](=O)[O-])c2)Oc2ccccc21 (centres undefined)	none
Cc1cccc(C)c1NC(=O)CNC(=O)CCC(=O)c1cccs1	none
O=C(CCl)Nc1cn(-c2ccccc2)nc1-c1ccc(F)cc1	L major viab 84.4
COC(=O)C(NC(=O)c1ccc(F)cc1)(Nc1ncc(S(=O)(=O)c2ccc([N+](=O)[O-])cc2)s1)C(F)(F)F (centres undefined)	L major viab 58.1
Cc1ccc2nc(NC(=O)c3ccccn3)sc2c1	L major viab 98.1
COc1ccc(C(CC(=O)c2ccc(C)cc2)Nc2ccc([N+](=O)[O-])cc2)cc1 (centres undefined)	L major viab 96
CCOC(=O)N1CCC(N2C(=O)c3ccccc3C2Nc2cc(C(=O)OC)cc(C(=O)OC)c2)CC1 (centres undefined)	L major viab 62
Cc1onc(-c2c(Cl)cccc2Cl)c1C(=O)N1CCN(c2ccccc2)CC1	L major viab 95.6
COc1ccc(C2=NC(=O)/C(=C\c3cc(OC)c(OC)c(OC)c3)O2)cc1	none
COc1ccc(C2CC(c3ccc(Cl)cc3)Nc3nc(NC(=O)c4ccco4)nn32)cc1 (centres undefined)	none
CCc1ccccc1NC(=O)C1C(c2ccccc2)C1(Cl)Cl (centres undefined)	L major viab 50.2
CCOC(=O)c1ccc(NC(=O)Cn2ncc(Cl)c(Cl)c2=O)cc1	L major viab 95.6
OCCN1CN=C(Nc2nc3ccccc3s2)NC1	none
COc1cc(C)c(N)cc1C(C)C	none
CCOC(=O)c1ccccc1NC(=O)Cn1c(=O)n(Cc2ccccc2)c(=O)c2c(C)c(C)sc21	none
O=C(NCc1cn(-c2ccccc2)nc1-c1ccc(F)cc1)c1cccc([N+](=O)[O-])c1	L major viab 81.0
COc1cccc(C(=O)NCc2nnc(SCC(=O)Nc3nccs3)n2-c2cccc(C)c2)c1	none
O=C(Cn1sc2ccccc2c1=O)NC12CC3CC(CC(C3)C1)C2	L major viab 100
COc1ccccc1N1C(C)=CC(=C(C#N)c2nc3ccccc3s2)C=C1C	L major viab 52
O=C(CS(=O)(=O)c1ccccc1)N1CCc2ccccc21	none
Cc1nnc(-c2cccc(Br)c2)c2cn(-c3ccc(Br)cc3)nc12	none
CN(C)c1ccc(CNCCC2CCOC(C)(C)C2)cc1 (centres undefined)	L major viab 94
CCOc1ncccc1C(=O)Nc1cccc(-c2nnc3n2CCCCC3)c1	none
Cc1ccccc1-n1c(Cn2c(=O)sc3ccccc32)nnc1SCC(=O)NCC1CCCO1 (centres undefined)	none
CCN1CCN(C(=S)c2ccc(SC)cc2)CC1	L major viab 91
Cc1ccc(C(=O)/C=C/C(=O)c2ccc(C)cc2)cc1	L major viab 101
CSc1ccc(CN2CCC(O)CC2)cc1	L major viab 80.8 (no result: ABCG2 inh, ABCB1 block, GSH fluor, Avidin bead fluor)
O=C(c1ccncc1)c1ccc(N2CCN(C3CC(=O)N(Cc4ccccc4)C3=O)CC2)cc1 (centres undefined)	L major viab 98
O=C(N/N=C/c1ccc(F)cc1)c1sccc1OCc1ccc(F)cc1	L major viab 88
Cc1ccc(CNC(=O)c2nn(C)c(C)c2[N+](=O)[O-])cc1	none
Cc1ccc(-n2c(-c3ccccc3)c[n+]3c2CCc2ccccc2-3)c(C)c1	L major viab 101
Cc1ccc(S(=O)(=O)Nc2nc3ccccc3nc2NCC2CCCO2)cc1C (centres undefined)	none (no result: L major viab, ABCG2 inh, ABCB1 block, PKD1 kinase inh, GSH fluor)
O=C1NC(Cc2c[nH]c3ccccc23)C(=O)N1Cc1cccc2ccccc12 (centres undefined)	none
Cc1cccc(C)c1NC(=O)CSc1nc(-c2ccco2)cc(C(F)(F)F)n1	Avidin bead fluor 67
CCOc1cc(CNCCc2ccccc2)ccc1OCC(=O)NC(C)(C)C	L major viab 99.8
COc1ccccc1C(=O)Nc1ccc(CN2CCCCC2)cc1	none
Clc1ccc(-n2c(SC/C=C/c3ccccc3)nnc2-c2cccnc2)cc1	L major viab 74.0
CCOC(=O)Cc1csc(/N=C/c2c(O)n(-c3ccccc3C(F)(F)F)c(=O)c3ccccc23)n1	none
COc1ccc(-c2nnc(SCc3nnc(-c4ccc(Cl)cc4)o3)n2-c2ccccc2)cc1	L major viab 88.7
CSc1ccccc1-n1nnnc1SCC(=O)Nc1ccccc1C	none
Cc1ccc(CNC(=O)c2ccc([N+](=O)[O-])o2)cc1	L major viab 76
CCn1ncc(/C=N\NC(=O)c2csc3ccccc23)c1C	L major viab 62
O=C(N/N=C/c1ccc(OCCCF)cc1)c1cc(OCC(F)(F)F)ccc1OCC(F)(F)F	none
O=C(Nc1nc2n(n1)C(c1ccc(Cl)cc1)CC(c1ccc(Cl)cc1)N2)c1ccco1 (centres undefined)	L major viab 76
O=C(NCCCn1ccnc1)c1cc(-c2cccs2)on1	none
CS/C(Nc1cc(Cl)ccc1Cl)=C(/C#N)C(=O)c1ccco1	none (no result: L major viab, ABCG2 inh, ABCB1 block, PKD1 kinase inh, GSH fluor)
COCCCNCCCCOc1ccccc1-c1ccccc1	L major viab 98
O=C1CCC(C(=O)OCc2cc(=O)oc3ccc4ccccc4c23)=NN1	none (no result: L major viab, ABCG2 inh, ABCB1 block, PKD1 kinase inh, GSH fluor)
CCCC(C(=O)NC1CCCCC1)N(Cc1ccco1)C(=O)CNS(=O)(=O)c1ccccc1 (centres undefined)	L major viab 63
Cc1cccc(C)c1NC(=O)C(C)N1CCCCC1 (centres undefined)	none (no result: L major viab, ABCG2 inh, ABCB1 block, PKD1 kinase inh, GSH fluor)
COc1ccc([N+](=O)[O-])cc1N(CC(=O)Nc1ccccc1C(=O)NC(C)C)S(C)(=O)=O	none
COc1cc2c(cc1OC)C(C)N(C(=O)c1ccc(Br)o1)CC2 (centres undefined)	none
CCc1ccc(OCCOCC(O)CN(CCO)CCO)cc1 (centres undefined)	none
OCCN(CC#CCC(O)(c1ccccc1)C1CCCC1)CCO (centres undefined)	none (no result: L major viab, ABCG2 inh, ABCB1 block, PKD1 kinase inh, GSH fluor)
Cc1ccc(CSc2sc(C(=O)c3ccccc3)c(N)c2C#N)cc1	none
COCc1c(CCl)cnc(C)c1O	none
C#CCOCCOCCOCCNc1nc(N2CCN(C(=O)C([C@@H](C)CC)n3cc(C(N)CO)nn3)CC2)nc(N2CCN(C(=O)[C@H](CCC(=O)O)n3cc(C(N)[C@H](C)CC)nn3)CC2)n1 (some centres undefined)	none (no result: L major viab, ABCG2 inh, ABCB1 block, PKD1 kinase inh, GSH fluor)
CCN(CC)C(=O)CSc1nc(-c2cccs2)cc(-c2cccs2)c1C#N	none
Cc1cc([N+](=O)[O-])nn1Cc1ccc(C(=O)N/N=C/c2ccc(O)cc2O)cc1	L major viab 95.3
C=CCn1c(CNC(=O)c2ccccc2F)nnc1SCc1nc2ccccc2c(=O)[nH]1	none (no result: Avidin bead fluor)
CN1CCN(c2ccc(Cl)cc2NS(=O)(=O)c2ccccc2Cl)CC1	L major viab 100
